Test results reported in ChEMBL document CHEMBL4396885, “Thioether-based 2-aminobenzamide derivatives: Novel HDAC inhibitors with potent in vitro and in vivo antitumor activity” (Eur J Med Chem, 2019).

Tests used:
[1] = system: HCT-116; assay: Antiproliferative activity against human HCT116 cells assessed as growth inhibition at 2 uM after 72 hrs by CCK-8 assay relative to control; format: functional; conditions: HCT-116, 72 h, read-out: GI
[2] = system: SMMC-7721; assay: Antiproliferative activity against human SMMC7721 cells assessed as growth inhibition at 8 uM after 72 hrs by CCK-8 assay relative to control; format: functional; conditions: SMMC-7721, 72 h, read-out: GI
[3] = system: HeLa; assay: Antiproliferative activity against human HeLa cells assessed as growth inhibition at 8 uM after 72 hrs by CCK-8 assay relative to control; format: functional; conditions: read-out: GI
[4] = system: A549; assay: Antiproliferative activity against human A549 cells assessed as growth inhibition at 8 uM after 72 hrs by CCK-8 assay relative to control; format: functional; conditions: A549, 72 h, read-out: GI
[5] = system: A-375; assay: Antiproliferative activity against human A375 cells assessed as growth inhibition at 2 uM after 72 hrs by CCK-8 assay relative to control; format: functional; conditions: A-375, 72 h, read-out: GI
[6] = system: SMMC-7721; assay: Antiproliferative activity against human SMMC7721 cells assessed as growth inhibition at 2 uM after 72 hrs by CCK-8 assay relative to control; format: functional; conditions: SMMC-7721, 72 h, read-out: GI
[7] = system: A-375; assay: Antiproliferative activity against human A375 cells assessed as growth inhibition at 8 uM after 72 hrs by CCK-8 assay relative to control; format: functional; conditions: A-375, 72 h, read-out: GI
[8] = system: HCT-116; assay: Antiproliferative activity against human HCT116 cells assessed as growth inhibition at 8 uM after 72 hrs by CCK-8 assay relative to control; format: functional; conditions: HCT-116, 72 h, read-out: GI
[9] = system: HeLa; assay: Antiproliferative activity against human HeLa cells assessed as growth inhibition at 2 uM after 72 hrs by CCK-8 assay relative to control; format: functional; conditions: read-out: GI
[10] = system: A549; assay: Antiproliferative activity against human A549 cells assessed as growth inhibition at 2 uM after 72 hrs by CCK-8 assay relative to control; format: functional; conditions: A549, 72 h, read-out: GI
[11] = system: A-375; assay: Antiproliferative activity against human A375 cells assessed as decrease in cell viability after 72 hrs by CCK-8 assay; format: functional, cell-based; conditions: A-375, 72 h
How it was run: (§1)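 Cells grown to 70–85% confluence (A375, A549, HCT116 in RPMI1640; HeLa, SMMC7721 in DMEM; 10% FBS, 37 °C, 5% CO2), seeded 4000/well, dosed after 12 h across a concentration range, incubated 72 h, then CCK-8 for 1 h; absorbance at 450 nm. IC50 as mean ± SD of three separate experiments.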

[12] = system: A549; assay: Antiproliferative activity against human A549 cells assessed as decrease in cell viability after 72 hrs by CCK-8 assay; format: functional, cell-based; conditions: A549, 72 h; how it was run: as §1
[13] = system: SMMC-7721; assay: Antiproliferative activity against human SMMC7721 cells assessed as decrease in cell viability after 72 hrs by CCK-8 assay; format: functional, cell-based; conditions: SMMC-7721, 72 h; how it was run: as §1
[14] = system: HeLa; assay: Antiproliferative activity against human HeLa cells assessed as decrease in cell viability after 72 hrs by CCK-8 assay; format: functional, cell-based; how it was run: as §1
[15] = system: HCT-116; assay: Antiproliferative activity against human HCT116 cells assessed as decrease in cell viability after 72 hrs by CCK-8 assay; format: functional, cell-based; conditions: HCT-116, 72 h; how it was run: as §1

Row | SMILES | inhibition of growth at 2 µM [1] [%] | inhibition of growth at 8 µM [2] [%] | inhibition of growth at 8 µM [3] [%] | inhibition of growth at 8 µM [4] [%] | inhibition of growth at 2 µM [5] [%] | inhibition of growth at 2 µM [6] [%] | inhibition of growth at 8 µM [7] [%] | inhibition of growth at 8 µM [8] [%] | inhibition of growth at 2 µM [9] [%] | inhibition of growth at 2 µM [10] [%] | IC50 [11] [µM] | IC50 [12] [µM] | IC50 [13] [µM] | IC50 [14] [µM] | IC50 [15] [µM]
1 | CC(C)(C)c1ccc(SCc2ccc(C(=O)Nc3ccccc3N)cc2)cc1 | 4.81 | 46.1 | 40.2 | 67 | 2.13 | 23.6 | 33.1 | 60.5 | 9.73 | 38.6 |  |  |  |  | 
2 | Nc1ccccc1NC(=O)/C=C/c1ccc(CSCCc2ccccc2)cc1 | 18 | 15.8 | 3.57 | 50.3 | 41.9 | 14.7 | 37.4 | 10.6 | 0.19 | 45.7 | 15.7 | 1.15 | 10.9 |  | 
3 | Nc1ccccc1NC(=O)c1ccc(CSc2ccc(C(F)(F)F)cn2)cc1 | 1.2 | 7.57 | 16.5 | 38.9 | 4.3 | 12.4 | 5.34 | 25.8 | 11.5 | 37.1 |  |  |  |  | 
4 | Nc1ccccc1NC(=O)/C=C/c1ccc(CSc2ccc(C(F)(F)F)cn2)cc1 | 4.42 | 20.1 | 6.82 | 56.5 | 10.3 | 12.1 | 3.96 | 14.9 | 6.07 | 51.7 |  |  |  |  | 
5 | Cc1ccc(SCc2ccc(/C=C/C(=O)Nc3ccccc3N)cc2)cc1 | 6.23 | 22.1 | 21.7 | 48.2 | 22.9 | 22 | 31.2 | 4.93 | 25.4 | 43.4 |  |  |  |  | 
6 | Nc1ccccc1NC(=O)/C=C/c1ccc(CSc2ccc(Cl)cc2)cc1 | 5.62 | 16.4 | 17.3 | 59.6 | 13.4 | 15.2 | 48.2 | 3.27 | 1.94 | 55.2 |  |  |  |  | 
7 | Nc1ccccc1NC(=O)c1ccc(CSc2ccc(F)cc2)cc1 | 13.5 | 81.9 | 79.3 | 44.5 | 19.4 | 6.58 | 54.3 | 90.6 | 27.9 | 43.4 |  |  | 5.77 | 5.01 | 4.01
8 | Cc1cc(C)cc(SCc2ccc(/C=C/C(=O)Nc3ccccc3N)cc2)c1 | 7.98 | 7.13 | 3.39 | 47.3 | 8.78 | 8.61 | 2.49 | 4.2 | 11.7 | 46.1 |  |  |  |  | 
9 | CCc1ccc(SCc2ccc(/C=C/C(=O)Nc3ccccc3N)cc2)cc1 | 3.29 | 19.5 | 20.9 | 68.6 | 5.27 | 13.2 | 58.4 | 2.68 | 3.96 | 60.7 |  | 1.3 |  |  | 
10 | Nc1ccccc1NC(=O)/C=C/c1ccc(CSc2cccc3ccccc23)cc1 | 11 | 18.3 | 22.1 | 71.2 | 1.55 | 3.7 | 36 | 35.2 | 20.6 | 59.3 |  | 0.83 |  |  | 
11 | Nc1ccccc1NC(=O)/C=C/c1ccc(CSc2cccc(F)c2)cc1 | 7.95 | 8.25 | 18.6 | 56.6 | 6.75 | 8.56 | 9.08 | 3.22 | 2.25 | 50.7 |  |  |  |  | 
12 | COc1ccc(SCc2ccc(/C=C/C(=O)Nc3ccccc3N)cc2)cc1OC | 12.9 | 44.6 | 21.9 | 80.6 | 46 | 14.3 | 46.4 | 49.5 | 10.1 | 65.5 |  |  |  |  | 
13 | Nc1ccccc1NC(=O)/C=C/c1ccc(CSc2ccc(F)cc2)cc1 | 14.1 | 15.4 | 10.4 | 59.1 | 28.8 | 18.3 | 24.6 | 20.2 | 7.09 | 51.2 | 3.67 | 1.19 |  |  | 
14 | CC(C)(C)c1ccc(SCc2ccc(/C=C/C(=O)Nc3ccccc3N)cc2)cc1 | 6.66 | 23.6 | 9.8 | 79.8 | 38.4 | 18.3 | 35.5 | 39 | 17.5 | 71.5 | 1.55 | 0.64 |  |  | 
15 | Nc1ccccc1NC(=O)c1ccc(CSc2ccc(Br)cc2)cc1 | 9.96 | 25.3 | 38.2 | 45.6 | 4.35 | 10 | 6.17 | 67.7 | 18.8 | 33.2 |  |  |  |  | 
16 | Nc1ccccc1NC(=O)c1ccc(CSc2ccc(Cl)cc2)cc1 | 17.5 | 16.5 | 51.4 | 50.4 | 25.2 | 2.93 | 48.6 | 76.6 | 19.2 | 47.3 |  |  |  | 12.7 | 3.75
